Experimental data published in ChEMBL document CHEMBL4689842, “EUbOPEN Chemogenomics Library wave 1” (2021).
“And” between values parts separate entries of the source, which are not always exact repeats. Equal entries are not always repeated.

Tested on: HEK-293T
Test: Multiplex assay against HEK293T;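 as to Population Tubulin-Different-Phenotype (%): share of the cells with healthy nuclei that show this phenotype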
Format: toxicity, cell-based
Details: human
Summary of the method: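 Per cents of healthy-nucleus cells form the tubulin, mitochondrial-mass and membrane-permeability phenotype values. Live cells were stained at seeding with Hoechst33342, BioTracker Green Microtubule Cytoskeleton Dye, MitoTracker Red and Annexin V Alexa Fluor 680. After compound addition they were imaged on a CQ1 microscope at 37°C and 5% CO2, and CellPathfinder machine-learning gating split them into Hoechst high-intensity objects or normal cells, normal cells into healthy, pyknosed or fragmented nuclei, and pyknosed cells into mitotic or apoptotic.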

[1] = 12 h, 1 µM, compound concentration 1 uM, replicate 1
[2] = 12 h, 1 µM, compound concentration 1 uM, replicate 2
[3] = 12 h, 10 µM, compound concentration 10 uM, replicate 1
[4] = 12 h, 10 µM, compound concentration 10 uM, replicate 2
[5] = 24 h, 1 µM, compound concentration 1 uM, replicate 1
[6] = 24 h, 1 µM, compound concentration 1 uM, replicate 2
[7] = 24 h, 10 µM, compound concentration 10 uM, replicate 1
[8] = 24 h, 10 µM, compound concentration 10 uM, replicate 2

CCOc1ccn(-c2ccc(F)cc2)c(=O)c1C(=O)Nc1ccc(Oc2ccnc(N)c2Cl)c(F)c1 [BMS-777607]
Population Apoptotic (%) [1]: 25% | Population Fragmented Nuclei (%) [1]: 14% | Population Healthy Nuclei (%) [1]: 67% | Population Hoechst High Intensity Objects (%) [1]: 10% | Population Membrane Permeable-Phenotype (%) [1]: 6% | Population Mitochondria Different-Phenotype (%) [1]: 10% | Population Mitotic Cells (%) [1]: 75% | Population Normal (%) [1]: 89% | Population Pyknosed Nuclei (%) [1]: 17% | Population Tubulin-Different-Phenotype (%) [1]: 22% | Total Cell Count [1]: 624 | Population Apoptotic (%) [2]: 5% | Population Fragmented Nuclei (%) [2]: 5% | Population Healthy Nuclei (%) [2]: 89% | Population Hoechst High Intensity Objects (%) [2]: 2% | Population Mitochondria Different-Phenotype (%) [2]: 16% | Population Mitotic Cells (%) [2]: 95% | Population Normal (%) [2]: 97% | Population Pyknosed Nuclei (%) [2]: 5% | Population Tubulin-Different-Phenotype (%) [2]: 48% | Total Cell Count [2]: 1393 | Population Apoptotic (%) [3]: 23% | Population Fragmented Nuclei (%) [3]: 25% | Population Healthy Nuclei (%) [3]: 50% | Population Hoechst High Intensity Objects (%) [3]: 15% | Population Membrane Permeable-Phenotype (%) [3]: 4% | Population Mitochondria Different-Phenotype (%) [3]: 3% | Population Mitotic Cells (%) [3]: 76% | Population Normal (%) [3]: 84% | Population Pyknosed Nuclei (%) [3]: 25% | Population Tubulin-Different-Phenotype (%) [3]: 3% | Total Cell Count [3]: 432 | Population Apoptotic (%) [4]: 15% | Population Fragmented Nuclei (%) [4]: 9% | Population Healthy Nuclei (%) [4]: 86% | Population Hoechst High Intensity Objects (%) [4]: 2% | Population Membrane Permeable-Phenotype (%) [4]: 2% | Population Mitochondria Different-Phenotype (%) [4]: 7% | Population Mitotic Cells (%) [4]: 84% | Population Normal (%) [4]: 97% | Population Pyknosed Nuclei (%) [4]: 4% | Population Tubulin-Different-Phenotype (%) [4]: 5% | Total Cell Count [4]: 1444 | Population Apoptotic (%) [5]: 17% | Population Fragmented Nuclei (%) [5]: 11% | Population Healthy Nuclei (%) [5]: 76% | Population Hoechst High Intensity Objects (%) [5]: 10% | Population Membrane Permeable-Phenotype (%) [5]: 10% | Population Mitochondria Different-Phenotype (%) [5]: 12% | Population Mitotic Cells (%) [5]: 82% | Population Normal (%) [5]: 89% | Population Pyknosed Nuclei (%) [5]: 12% | Population Tubulin-Different-Phenotype (%) [5]: 40% | Total Cell Count [5]: 625 | Population Apoptotic (%) [6]: 9% | Population Fragmented Nuclei (%) [6]: 10% | Population Healthy Nuclei (%) [6]: 84% | Population Hoechst High Intensity Objects (%) [6]: 6% | Population Membrane Permeable-Phenotype (%) [6]: 12% | Population Mitochondria Different-Phenotype (%) [6]: 4% | Population Mitotic Cells (%) [6]: 90% | Population Normal (%) [6]: 93% | Population Pyknosed Nuclei (%) [6]: 4% | Population Tubulin-Different-Phenotype (%) [6]: 70% | Total Cell Count [6]: 1553 | Population Apoptotic (%) [7]: 25% | Population Fragmented Nuclei (%) [7]: 18% | Population Healthy Nuclei (%) [7]: 69% | Population Hoechst High Intensity Objects (%) [7]: 13% | Population Membrane Permeable-Phenotype (%) [7]: 6% | Population Mitochondria Different-Phenotype (%) [7]: 3% | Population Mitotic Cells (%) [7]: 74% | Population Normal (%) [7]: 86% | Population Pyknosed Nuclei (%) [7]: 12% | Population Tubulin-Different-Phenotype (%) [7]: 5% | Total Cell Count [7]: 433 | Population Apoptotic (%) [8]: 8% | Population Fragmented Nuclei (%) [8]: 27% | Population Hoechst High Intensity Objects (%) [8]: 2% | Population Membrane Permeable-Phenotype (%) [8]: 5% | Population Mitochondria Different-Phenotype (%) [8]: 1% | Population Mitotic Cells (%) [8]: 91% | Population Normal (%) [8]: 97% | Population Pyknosed Nuclei (%) [8]: 2% | Total Cell Count [8]: 2353

CC[C@@]1(O)C(=O)OCc2c1cc1n(c2=O)Cc2cc3ccccc3nc2-1 [CAMPTOTHECIN]
Population Apoptotic (%) [1]: 13% and 29% and 33% | Population Healthy Nuclei (%) [1]: 67% and 60% and 69% | Population Membrane Permeable-Phenotype (%) [1]: 5% and 3% | Population Mitochondria Different-Phenotype (%) [1]: 5% and 3% | Population Mitotic Cells (%) [1]: 86% and 70% and 66% | Population Normal (%) [1]: 94% and 66% and 79% | Population Tubulin-Different-Phenotype (%) [1]: 5% and 0% and 2% | Total Cell Count [1]: 915 and 710 and 886 | Population Healthy Nuclei (%) [2]: 94% and 77% and 79% | Population Membrane Permeable-Phenotype (%) [2]: 2% and 1% | Population Mitochondria Different-Phenotype (%) [2]: 19% and 9% | Population Mitotic Cells (%) [2]: 87% and 81% and 50% | Population Normal (%) [2]: 98% and 95% and 96% | Population Pyknosed Nuclei (%) [2]: 2% and 1% and 0% | Total Cell Count [2]: 1821 and 1627 and 1427 | Population Apoptotic (%) [3]: 16% | Population Fragmented Nuclei (%) [3]: 15% | Population Healthy Nuclei (%) [3]: 57% | Population Hoechst High Intensity Objects (%) [3]: 13% | Population Membrane Permeable-Phenotype (%) [3]: 3% | Population Mitochondria Different-Phenotype (%) [3]: 2% | Population Mitotic Cells (%) [3]: 83% | Population Normal (%) [3]: 86% | Population Pyknosed Nuclei (%) [3]: 26% | Population Tubulin-Different-Phenotype (%) [3]: 2% | Total Cell Count [3]: 665 | Population Apoptotic (%) [4]: 20% | Population Fragmented Nuclei (%) [4]: 3% | Population Healthy Nuclei (%) [4]: 93% | Population Hoechst High Intensity Objects (%) [4]: 2% | Population Membrane Permeable-Phenotype (%) [4]: 2% | Population Mitochondria Different-Phenotype (%) [4]: 14% | Population Mitotic Cells (%) [4]: 80% | Population Normal (%) [4]: 97% | Population Pyknosed Nuclei (%) [4]: 3% | Population Tubulin-Different-Phenotype (%) [4]: 9% | Total Cell Count [4]: 1781 | Population Apoptotic (%) [5]: 26% and 33% and 22% | Population Healthy Nuclei (%) [5]: 68% and 76% and 85% | Population Membrane Permeable-Phenotype (%) [5]: 7% and 5% and 4% | Population Mitochondria Different-Phenotype (%) [5]: 3% and 4% and 5% | Population Mitotic Cells (%) [5]: 73% and 66% and 77% | Population Normal (%) [5]: 69% and 81% and 96% | Population Pyknosed Nuclei (%) [5]: 5% and 2% and 10% | Population Tubulin-Different-Phenotype (%) [5]: 5% and 6% | Total Cell Count [5]: 653 and 837 and 854 | Population Fragmented Nuclei (%) [6]: 18% and 8% | Population Healthy Nuclei (%) [6]: 81% and 78% and 90% | Population Hoechst High Intensity Objects (%) [6]: 5% | Population Membrane Permeable-Phenotype (%) [6]: 2% and 1% | Population Mitochondria Different-Phenotype (%) [6]: 6% and 8% and 7% | Population Mitotic Cells (%) [6]: 100% and 62% | Population Normal (%) [6]: 94% | Population Pyknosed Nuclei (%) [6]: 0% | Population Tubulin-Different-Phenotype (%) [6]: 8% and 13% | Total Cell Count [6]: 1448 and 1582 and 1694 | Population Apoptotic (%) [7]: 23% | Population Fragmented Nuclei (%) [7]: 11% | Population Healthy Nuclei (%) [7]: 73% | Population Hoechst High Intensity Objects (%) [7]: 8% | Population Membrane Permeable-Phenotype (%) [7]: 4% | Population Mitochondria Different-Phenotype (%) [7]: 2% | Population Mitotic Cells (%) [7]: 76% | Population Normal (%) [7]: 92% | Population Pyknosed Nuclei (%) [7]: 15% | Population Tubulin-Different-Phenotype (%) [7]: 3% | Total Cell Count [7]: 575 | Population Apoptotic (%) [8]: 44% | Population Fragmented Nuclei (%) [8]: 8% | Population Healthy Nuclei (%) [8]: 90% | Population Hoechst High Intensity Objects (%) [8]: 4% | Population Membrane Permeable-Phenotype (%) [8]: 0% | Population Mitochondria Different-Phenotype (%) [8]: 4% | Population Mitotic Cells (%) [8]: 55% | Population Normal (%) [8]: 95% | Population Pyknosed Nuclei (%) [8]: 0% | Population Tubulin-Different-Phenotype (%) [8]: 5% | Total Cell Count [8]: 1706
